# Test results reported in ChEMBL document CHEMBL1124316, “Synthesis and activity of nonhydrolyzable pseudomonic acid analogues” (J Med Chem, 1989).
# Assays:
# Escherichia coli [1] = experiment: In vitro antibacterial activity against Escherichia coli Juhl; type: functional
# Summary of the method: (§1)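 MICs were determined by agar dilution on brain heart infusion agar, with an inoculum of 10⁴ cfu/spot. Strains were either clinical isolates kept frozen in a culture collection or ATCC strains.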
# Escherichia coli [2] = experiment: In vitro antibacterial activity against Escherichia coli SS; type: functional; summary of the method: as §1
# Isoleucine--tRNA ligase = Isoleucine--tRNA ligase (Escherichia coli K-12, UniProt P00956); experiment: Inhibitory activity against Isoleucyl-tRNA synthetase
# Summary of the method: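 Isoleucyl-tRNA synthetase was isolated from Escherichia coli and purified to homogeneity. IC50 values were measured by the ATP-pyrophosphate exchange assay.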
# [3] = test system: Staphylococcus epidermidis; experiment: In vitro antibacterial activity against Staphylococcus epidermidis 3519; type: functional; summary of the method: as §1
# Staphylococcus aureus = experiment: In vitro antibacterial activity against Staphylococcus aureus ATCC […]; type: functional; summary of the method: as §1
# Streptococcus pyogenes = experiment: In vitro antibacterial activity against Streptococcus pyogenes EES 61; type: functional; summary of the method: as §1
# Streptococcus agalactiae = experiment: In vitro antibacterial activity against Streptococcus agalactiae CMX 508; type: functional; summary of the method: as §1
# [4] = Escherichia coli, read-out: MIC
# [5] = Streptococcus pyogenes, read-out: MIC
# Sequence of Isoleucine--tRNA ligase (P00956 whole entry): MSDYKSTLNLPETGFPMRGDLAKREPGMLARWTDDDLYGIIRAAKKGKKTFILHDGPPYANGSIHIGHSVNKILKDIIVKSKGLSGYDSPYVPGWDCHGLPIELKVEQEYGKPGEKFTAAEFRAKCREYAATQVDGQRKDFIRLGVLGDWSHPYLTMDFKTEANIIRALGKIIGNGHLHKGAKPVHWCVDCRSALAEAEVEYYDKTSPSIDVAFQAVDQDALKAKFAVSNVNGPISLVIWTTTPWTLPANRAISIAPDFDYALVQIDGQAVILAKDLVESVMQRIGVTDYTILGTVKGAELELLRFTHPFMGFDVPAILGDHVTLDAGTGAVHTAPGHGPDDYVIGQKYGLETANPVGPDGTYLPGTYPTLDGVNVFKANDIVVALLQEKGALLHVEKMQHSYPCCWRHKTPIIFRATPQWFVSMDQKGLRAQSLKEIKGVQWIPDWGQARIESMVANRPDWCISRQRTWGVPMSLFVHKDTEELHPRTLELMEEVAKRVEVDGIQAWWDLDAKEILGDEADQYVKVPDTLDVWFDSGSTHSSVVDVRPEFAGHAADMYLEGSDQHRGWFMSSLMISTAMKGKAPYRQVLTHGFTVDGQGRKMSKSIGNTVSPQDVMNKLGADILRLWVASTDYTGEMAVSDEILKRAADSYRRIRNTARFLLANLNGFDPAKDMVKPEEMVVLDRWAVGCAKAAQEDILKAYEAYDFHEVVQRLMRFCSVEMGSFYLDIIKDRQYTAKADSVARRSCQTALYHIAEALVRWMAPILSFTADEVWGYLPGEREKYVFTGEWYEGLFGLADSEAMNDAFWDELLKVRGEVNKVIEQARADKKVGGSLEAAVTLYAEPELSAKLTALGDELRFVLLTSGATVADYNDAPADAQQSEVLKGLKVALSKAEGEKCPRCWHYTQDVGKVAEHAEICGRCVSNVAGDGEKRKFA
MIC (Escherichia coli [1]),MIC (Escherichia coli [2]; [4]),IC50 (Isoleucine--tRNA ligase),MIC [3],MIC (Staphylococcus aureus),MIC (Streptococcus pyogenes; [5]),MIC (Streptococcus agalactiae),MIC (Escherichia coli [2]),MIC (Streptococcus pyogenes),Compound
> 100 µg/mL,> 100 µg/mL,> 774 µM,> 100 µg/mL,> 100 µg/mL,> 100 µg/mL,> 100 µg/mL,,,COC(=O)CCCCCCCCOC(=O)CC(=O)C[C@@H]1OCC(C[C@@H]2O[C@H]2[C@@H](C)[C@H](C)O)[C@@H](O)[C@H]1O (some centres undefined)
> 100 µg/mL,12.5 µg/mL,46.5 µM,50 µg/mL,25 µg/mL,12.5 µg/mL,50 µg/mL,,,C/C(=C/Sc1ccccc1)C[C@@H]1OC[C@H](C[C@@H]2O[C@H]2[C@@H](C)[C@H](C)O)[C@@H](O)[C@H]1O
> 100 µg/mL,25 µg/mL,18.4 µM,> 100 µg/mL,100 µg/mL,50 µg/mL,> 100 µg/mL,,,COC(=O)CCCCCCCCSC/C=C(\C)C[C@@H]1OCC(C[C@@H]2O[C@H]2[C@@H](C)[C@H](C)O)[C@@H](O)[C@H]1O (some centres undefined)
> 100 µg/mL,50 µg/mL,390 µM,> 100 µg/mL,> 100 µg/mL,100 µg/mL,> 100 µg/mL,,,CCCCSC/C=C(\C)C[C@@H]1OCC(C[C@@H]2O[C@H]2[C@@H](C)[C@H](C)O)[C@@H](O)[C@H]1O (some centres undefined)
> 100 µg/mL,100 µg/mL,> 1230 µM,> 100 µg/mL,> 100 µg/mL,> 100 µg/mL,> 100 µg/mL,,,C[C@H]([C@@H]1O[C@H]1CC1CO[C@@H](Cc2ccoc2)[C@H](O)[C@@H]1O)[C@H](C)O (some centres undefined)
> 100 µg/mL,100 µg/mL,744 µM,> 100 µg/mL,> 100 µg/mL,> 100 µg/mL,> 100 µg/mL,,,CCCCS/C=C(/C)C[C@@H]1OCC(C[C@@H]2O[C@H]2[C@@H](C)[C@H](C)O)[C@@H](O)[C@H]1O (some centres undefined)
> 100 µg/mL,12.5 µg/mL,51.7 µM,100 µg/mL,100 µg/mL,50 µg/mL,> 100 µg/mL,,,CCCCOC/C=C(\C)C[C@@H]1OCC(C[C@@H]2O[C@H]2[C@@H](C)[C@H](C)O)[C@@H](O)[C@H]1O (some centres undefined)
> 100 µg/mL,1.56 µg/mL,11 µM,6.2 µg/mL,3.1 µg/mL,3.1 µg/mL,6.2 µg/mL,,,C/C(=C\Sc1ccccc1)C[C@@H]1OC[C@H](C[C@@H]2O[C@H]2[C@@H](C)[C@H](C)O)[C@@H](O)[C@H]1O
> 100 µg/mL,100 µg/mL,> 989 µM,> 100 µg/mL,> 100 µg/mL,100 µg/mL,> 100 µg/mL,,,CCCC[S+]([O-])/C=C(\C)C[C@@H]1OCC(C[C@@H]2O[C@H]2[C@@H](C)[C@H](C)O)[C@@H](O)[C@H]1O (stereo in doubt; 15)
> 100 µg/mL,25 µg/mL,794 µM,100 µg/mL,100 µg/mL,6.2 µg/mL,100 µg/mL,,,C[C@H]([C@@H]1O[C@H]1CC1CO[C@@H](CC2=CC(=O)OC2)[C@H](O)[C@@H]1O)[C@H](C)O (some centres undefined)
,,171 µM,,,,,100 µg/mL,>100 µg/mL,CCCC[S+]([O-])/C=C(\C)C[C@@H]1OCC(C[C@@H]2O[C@H]2[C@@H](C)[C@H](C)O)[C@@H](O)[C@H]1O (stereo in doubt; 14)
> 100 µg/mL,> 100 µg/mL,181 µM,> 100 µg/mL,> 100 µg/mL,25 µg/mL,> 100 µg/mL,,,CCCCS(=O)(=O)/C=C(\C)C[C@@H]1OCC(C[C@@H]2O[C@H]2[C@@H](C)[C@H](C)O)[C@@H](O)[C@H]1O (some centres undefined)
100 µg/mL,0.2 µg/mL,0.494 µM,0.39 µg/mL,0.2 µg/mL,0.39 µg/mL,3.1 µg/mL,,,C/C(=C\C(=O)c1ccccc1)C[C@@H]1OCC(C[C@@H]2O[C@H]2[C@@H](C)[C@H](C)O)[C@@H](O)[C@H]1O (some centres undefined)
> 100 µg/mL,0.2 µg/mL,0.191 µM,0.1 µg/mL,0.1 µg/mL,0.1 µg/mL,0.78 µg/mL,,,C/C(=C\C(=O)OCCCCCCCCC(=O)[O-])C[C@@H]1OCC(C[C@@H]2O[C@H]2[C@@H](C)[C@H](C)O)[C@@H](O)[C@H]1O.[Na+] (some centres undefined)
> 100 µg/mL,6.2 µg/mL,14.8 µM,1.56 µg/mL,1.56 µg/mL,1.56 µg/mL,> 100 µg/mL,,,CSC(CCCCCCCCCC(=O)/C=C(\C)C[C@@H]1OCC(C[C@@H]2O[C@H]2[C@@H](C)[C@H](C)O)[C@@H](O)[C@H]1O)(SC)SC (some centres undefined)
50 µg/mL,0.05 µg/mL,3.32 µM,0.39 µg/mL,0.39 µg/mL,0.1 µg/mL,3.1 µg/mL,,,COC(=O)CCCCCCCCCC(=O)/C=C(\C)C[C@@H]1OCC(C[C@@H]2O[C@H]2[C@@H](C)[C@H](C)O)[C@@H](O)[C@H]1O (some centres undefined)
> 100 µg/mL,12.5 µg/mL,1.7 µM,> 100 µg/mL,> 100 µg/mL,100 µg/mL,> 100 µg/mL,,,COC(=O)CCCCCCCCOC/C=C(\C)C[C@@H]1OCC(C[C@@H]2O[C@H]2[C@@H](C)[C@H](C)O)[C@@H](O)[C@H]1O (some centres undefined)
50 µg/mL,0.05 µg/mL,1.17 µM,0.39 µg/mL,0.2 µg/mL,0.1 µg/mL,0.78 µg/mL,,,COC(=O)CCCCCCCCOC(=O)/C=C(\C)C[C@@H]1OCC(C[C@@H]2O[C@H]2[C@@H](C)[C@H](C)O)[C@@H](O)[C@H]1O (some centres undefined)
> 100 µg/mL,0.78 µg/mL,5.4 µM,0.78 µg/mL,1.56 µg/mL,0.78 µg/mL,3.1 µg/mL,,,CCCCS/C=C(\C)C[C@@H]1OCC(C[C@@H]2O[C@H]2[C@@H](C)[C@H](C)O)[C@@H](O)[C@H]1O (some centres undefined)
